Data taken from article PMC12153341 (Nucleic Acids Research, 2025).
Where “and” joins values, the source holds several entries; their conditions need not be identical. Identical values can stand only once. Entries after “also recorded” stand apart in the source; their conditions may differ. Values belong to the molecule of their own block, whether it stands above or below them.

Tests used:
KIF2C Nt (KIF2C1-79) = biological target: T1, KIF2C Nt (KIF2C1-79) (Homo sapiens, UniProt Q99661); type: binding; details: 15N-labeled KIF2C1-79, molar ratios 1:0 to 1:2, DPBS pH 7.0, 10°C
T1 sequence (Q99661 1-79): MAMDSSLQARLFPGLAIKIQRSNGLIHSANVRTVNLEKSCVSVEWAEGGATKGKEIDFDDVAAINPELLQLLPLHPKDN

KIF2A Nt (KIF2A1-77) = KIF2A Nt (KIF2A1-77) (Homo sapiens, UniProt O00139); type: binding; details: 15N-labeled KIF2A1-77, molar ratios 1:0 to 1:2, DPBS pH 7.0, 10°C
[1] = biological target: KIF2C N-terminal domain, KIF2C_(1-79) (human) (UniProt Q99661); test: ITC
[2] = biological target: KIF2A N-terminal domain, KIF2A_(1-77) (human) (UniProt O00139); test: ITC
[3] = tested on: Opto-KIF2C condensates in Flp-In T-REx 293 cells; type: cell-based
Method in brief: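 Opto-KIF2C expression induced with 1 μg/ml doxycycline for 16 h in cells plated at ~70% confluency in DMEM. Mitotic arrest used 100 ng/ml nocodazole for 16 h. Condensation induced under 488 nm LEDs at 10 mW/cm2, with 5 min of 4 s light/10 s dark cycles. Cells fixed in 4% PFA 15 min, permeabilized in 0.2% Triton 10 min, blocked in 3% BSA; primary and secondary antibodies 1 h RT each.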

[4] = tested on: proteins in the vicinity of TurboID-Opto-KIF2C condensates, Flp-In T-Rex 293 cells; type: cell-based; details: light OFF and ON conditions
Method in brief: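 Flp-In T-REx 293 cells stably carrying TurboID-Opto-KIF2C, nocodazole-arrested, at 75% confluence, induced with 6 ng/ml doxycycline for 16 h. Biotin added while cells received 15 min of blue-light cycles (4 s light/30 s dark), or kept dark. Lysates sonicated and cleared; 1 mg protein bound to streptavidin-agarose 3 h at 4°C, stringently washed, boiled in Laemmli buffer. Detection by HRP immunoblot with ECL.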

[5] = tested on: Opto-KIF2C condensates in Flp-In T-REx 293 cells; test: Opto-KIF2C foci formation; type: cell-based; details: mitotic cells; for number of optogenetic KIF2C condensates formed upon blue light exposure: light ON
[6] = tested on: Opto-KIF2C foci in Flp-In T-REx 293 cells; test: SIM measurement of Opto-KIF2C foci area; type: cell-based; details: mitotic cells, 5 min 488 nm light, about 0.1 μm^2 without nocodazole
[7] = biological target: T2, BRCA2_(48-218) phosphorylated by PLK1 (human, UniProt P51587 48-218, phosphoserine 193, phosphothreonine 207; 15N-labelled); test: NMR titration
T2 sequence (looked up): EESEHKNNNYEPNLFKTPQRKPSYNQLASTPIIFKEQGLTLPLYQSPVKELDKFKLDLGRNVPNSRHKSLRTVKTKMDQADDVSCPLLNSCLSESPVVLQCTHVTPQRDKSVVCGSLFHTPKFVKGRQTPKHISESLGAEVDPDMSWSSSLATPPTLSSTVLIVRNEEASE

Sequence of KIF2A N-terminal domain, KIF2A_(1-77) (human) (O00139 1-77): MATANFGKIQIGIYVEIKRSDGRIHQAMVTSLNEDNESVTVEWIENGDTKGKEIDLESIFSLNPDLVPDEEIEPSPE
Sequence of KIF2A Nt (KIF2A1-77) (O00139 1-77): as above

- binding to KIF2C Nt by NMR chemical shift analysis (KIF2C Nt (KIF2C1-79)): did not detect any binding
- binding to KIF2A Nt by NMR chemical shift analysis (KIF2A Nt (KIF2A1-77)): did not detect any binding
Molecule: BRCA2_194-214: non-phosphorylated synthetic BRCA2 peptide, residues 194-214 (WSSSLATPPTLSSTVLIVRNE)

- binding result [7]: binds
B1: KIF2C N-terminal domain, KIF2C_(1-79) (domain or fragment, human, UniProt Q99661 1-79, looked up)
chain: T1 sequence (Q99661 1-79)
modifications: 15N-labelled where it is the observed protein in NMR

Further lines, the molecule ahead of its results:

Molecule: BRCA2_(194-214(pT207)) peptide (from UniProt P51587 194-214)
- Kd [1]: 480 nM and 1300 nM
- dH [1]: -19.1 kcal/mol and -12.1 kcal/mol
- Kd [2]: 600 nM
- dH [2]: -15.7 kcal/mol and -18.1 kcal/mol

Molecule: COc1cc2c(Nc3ccc(NC(=O)c4ccccc4)cc3)ncnc2cc1OCCCN1CCOCC1 [ZM447439]
- BRCA2-pT207 in KIF2C condensates (immunofluorescence, co-localization) ([3]; Flp-In T-Rex 293 cells): could not detect; also recorded: abolished
- PLK1 and PLK1-pT210 within Opto-KIF2C condensates (immunofluorescence) ([3]; mitotic cells, absence or presence of nocodazole): unable to detect
- abundance of PLK1 in the vicinity of KIF2C condensates [4]: less abundant
- formation of KIF2C condensates formed without light ([5]; light OFF): completely abolished
- number of optogenetic KIF2C condensates formed upon blue light exposure ([5]; Noc (+)): did not change
- number of optogenetic KIF2C condensates formed upon blue light exposure ([5]; Noc (-)): mildly decreased

Molecule: COC(=O)Nc1nc2ccc(C(=O)c3cccs3)cc2[nH]1 [nocodazole]
- area of the Opto-KIF2C condensates [6]: about 0.15 μm^2
